Most compounds without a hit are left out; they make up all but 2.9% or so of the library.
PRMT1 inh: blocks human protein arginine methyltransferase 1. Q99873. recombinant PRMT1, activity-based probe fluorescence polarization. inhibition, % at 2.79 µM. 370,000 tested, 1.3% active. AID 652257;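 active = inhibition above about 21% made by adding two undisclosed values, limit read from the data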
SIAE inh: human SIAE inhibition, primary screen; inhibition, % at 9.66 µM; 370,000 tested, 0.69% active; Q9HAT2; SIAE FP-Rh probe binding, fluorescence polarization;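 active = inhibition above a cutoff: mean of compounds within the control limits plus 3 SD of those, cut at about 17% in these data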;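 also: 0% = plate median of compound wells and 100% = probe without SIAE protein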
Target sequence (Q9HAT2 whole entry, looked up): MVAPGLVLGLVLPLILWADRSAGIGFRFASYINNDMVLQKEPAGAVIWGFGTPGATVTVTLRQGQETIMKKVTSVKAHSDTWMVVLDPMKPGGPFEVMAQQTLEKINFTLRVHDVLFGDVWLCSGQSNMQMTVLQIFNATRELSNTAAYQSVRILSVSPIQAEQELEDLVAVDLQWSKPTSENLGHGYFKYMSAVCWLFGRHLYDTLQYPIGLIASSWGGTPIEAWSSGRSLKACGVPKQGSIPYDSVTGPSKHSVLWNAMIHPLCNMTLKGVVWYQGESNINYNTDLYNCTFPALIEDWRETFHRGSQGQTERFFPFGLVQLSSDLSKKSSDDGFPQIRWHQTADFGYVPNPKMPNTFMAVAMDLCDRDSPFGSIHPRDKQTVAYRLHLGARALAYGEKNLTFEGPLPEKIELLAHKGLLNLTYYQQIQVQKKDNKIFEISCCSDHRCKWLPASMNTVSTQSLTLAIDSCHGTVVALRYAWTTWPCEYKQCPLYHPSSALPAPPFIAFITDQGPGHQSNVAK
HTRA1 inh: blocks human HTRA1 serine peptidase | recombinant HTRA1, FP-rhodamine activity-based probe, fluorescence polarization | inhibition, % at 5.96 µM | 340,000 tested, 0.5% active | AID 504803; in the data active = inhibition above about 36%;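 also: 0% = enzyme with DMSO and 100% = wells lacking enzyme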
TCR CD3 inh: blocks the human TCR-CD3 interaction. AID 651800. TAMRA-labeled TCR probe fluorescence, biochemical. 360,000 tested, 0.37% active. inhibition, % at 9.4 µM; in the data active = inhibition above about 19%;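 also: recombinant mutant TCR 2C K166C tagged with TAMRA read by polarization; 0% = receptor in buffer alone and 100% = receptor with positive control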
PAD4 inh: blocks human protein arginine deiminase 4; recombinant PAD4, RCA probe fluorescence polarization; inhibition, % at 6.36 µM; 330,000 tested, 0.41% active;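 active = percent inhibition above a cutoff equal to the mean of all tested compounds plus 3 SD, cut at about 15% in these data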;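 also: 0% = PAD4 with RCA probe and DMSO and 100% = probe without PAD4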
mABHD4 FP: ABHD4 (mouse) inhibition, primary FP screen | Q8VD66 | purified mABHD4, FP-Rh probe fluorescence polarization | inhibition, % at 8.92 µM | 370,000 tested, 0.54% active | AID 720543;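 active = inhibition exceeding the mean over every tested compound plus 3 SD, cut at about 30% in these data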;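 also: 0% = plate median of compound wells and 100% = S159A mutant with DMSO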
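Assay system: Wild-type mouse ABHD4 protein | Medium: HEPES pH 7.0 buffer, 150 mM NaCl, 0.01% Pluronic F-127 | Incubation: Enzyme–compound pre-incubation 45 min, then probe 60 min, both 25 °C | Technique: Fluorescence polarization with parallel and perpendicular emission, 525/598 nm | Evaluation: % inhibition of FP-Rh probe binding versus controls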
mABHD4 conf: ABHD4 (mouse) inhibition, FP confirmation | shares compounds with mABHD4 FP | purified mABHD4, FP-Rh probe fluorescence polarization | inhibition, % at 8.92 µM | 1,800 tested, 55% active;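 active = mean inhibition across replicates above the hit cutoff set in the primary screen, cut at about 30% in these data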;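 also: 0% = wild-type ABHD4 with DMSO and 100% = catalytically dead S159A mutant with DMSO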
Numbers without * were called inactive; . = no result shown.

SMILES	PRMT1 inh	SIAE inh	HTRA1 inh	TCR CD3 inh	PAD4 inh	mABHD4 FP	mABHD4 conf
O=C(O)c1cc(N/N=C/c2c[nH]c3ccccc23)ccc1Cl	17	8	1	-6	-2	32*	28
COc1cc(C=Nn2c(-c3ccccc3F)n[nH]c2=S)ccc1OCc1ccccc1	19	4	.	.	.	-9	.
COc1ccc2nc(Nc3nc(C)c(C(C)=O)s3)sc2c1	1	5	15	1	3	35*	54*
CCOC(=O)[C@@]12CCCC=C1N(CCc1ccc(Cl)cc1)C(=O)[C@H]2CC(=O)NCc1ccccc1	0	3	.	.	.	-8	.
COc1ccc(Nc2nc(NC(C)(C)C)nc(N3CCCC3)n2)c(OC)c1	-1	14	6	0	-2	34*	48*
Cc1cc(Nc2cc(Cl)cc(Cl)c2)cc(=O)n1-c1cc(Cl)cc(Cl)c1	-1	-14	.	-1	.	-3	.
Cc1cc(N2CCNC[C@H]2C)ccc1N1C[C@@H](C)O[C@@H](C)C1	-1	5	.	7	.	4	.
CC1=NN(c2ccccc2)C(=O)/C1=C/c1c(O)n(-c2ccc(F)cc2)[nH]c1=O	3	-20	10	9	-1	37*	47*
O=C(NCc1ccc(F)c(F)c1)C1CCCN(c2nc3ccccc3o2)C1 (centres undefined)	16	-2	.	.	.	-5	.
COC(=O)C1=C(C)N(Cc2ccc(C(F)(F)F)cc2)C(=NCc2ccccc2)NC1c1cccc(Cl)c1 (centres undefined)	-4	7	.	5	.	37*	44*
COC(=O)[C@@H](NCc1ccc(B(O)O)cc1)C(C)C	1	-6	-3	4	.	48*	36*
CC(=O)n1cc(N(C(=O)CCl)c2ccccc2)c2ccccc21	12	-4	3	-6	13	-4	.
CCOc1cc(/C=C2/C(=N)N3N=C(CC)SC3=NC2=O)ccc1OC(=O)c1ccco1	-1	-4	2	1	0	3	.
CCOC(=O)C1=C(C)NC2=C(C(=O)c3ccccc32)C1c1ccc(O)cc1 (centres undefined)	9	5	22	-8	1	43*	49*
Cc1cccc2c(N=NC(=O)c3ccc(NS(=O)(=O)c4cccs4)cc3)c(O)[nH]c12	5	-25	-5	15	-2	7	.
Cc1ccc(CN2CCN(/N=C/c3ccc(O)c(O)c3)CC2)cc1	1	10	32	6	7	31*	54*
Cc1ccc(NCc2cccc(B(O)O)c2)cc1	1	9	4	-2	.	59*	61*
Cc1cccc(Nc2cc(C)c3c(O)cccc3n2)c1C	11	9	9	-5	1	30*	42*
CC(C)(C)N/N=C/c1cc(Cl)cc([N+](=O)[O-])c1O	0	8	19	1	0	24	.
COc1ccc(N=c2ssnc2Cl)cc1	.	.	6	.	3	.	.
Cc1ccc(Nc2nc(-c3c(C)nc4ncccn34)cs2)cc1	6	4	6	-2	1	19	.
Cc1ccccc1Nc1c(-c2ccncc2)nc2ccc(Br)cn12	0	-1	-24	2	-1	-3	.
COc1ccc2nc(-n3c(O)c(C4=c5ccccc5=NC4=O)[nH]c3=S)sc2c1	3	3	30	0	-4	52*	169*
CCN(/C=N/c1sc2c(c1C#N)CCCCC2)CC	-1	2	0	1	2	32*	35*
CCc1ccc(Nc2ccc(C(=O)O)cc2[N+](=O)[O-])cc1	1	2	0	7	-3	55*	69*
SMILES	PRMT1 inh	SIAE inh	HTRA1 inh	TCR CD3 inh	PAD4 inh	mABHD4 FP	mABHD4 conf
Cn1cc(CN2CCC(C(O)c3cccs3)CC2)c(-c2ccccc2F)n1 (centres undefined)	7	2	5	-9	1	48*	2
CC(=O)OCC1=C(C(=O)OC(C)(C)C)N2C(=O)[C@@H](NC(=O)Cc3ccccc3)[C@H]2SC1	8	-4	-15	6	.	4	.
Cc1cc(C)nc(OC(C(=O)O)C(OCCc2ccccc2)(c2ccc(F)cc2)c2ccc(F)cc2)n1 (centres undefined)	4	0	-10	-4	-1	40*	43*
Cc1cc(-c2ccc3c(c2)COc2c4ccccc4nn2-3)on1	8	-3	-1	5	-1	31*	-2
Cc1ccc(C(=O)O)cc1-c1ccc(/C=C2/NC(=O)N(c3ccccc3)C2=O)o1	20	-1	-5	10	-2	46*	30*
CC(CCN1CCC(C(O)(c2ccccc2)c2ccccc2)CC1)Oc1cccc(C(F)(F)F)c1 (centres undefined)	2	-2	.	.	.	16	.
O=C(NNC(=S)NC(=O)c1cccs1)c1ccc(NC(=O)c2ccccc2)cc1	-2	1	-15	15	-3	4	.
NNc1nc2ccc(F)cc2s1	2	11	30	7	1	42*	26
COc1cc(CNc2ccc3[nH]c(=O)[nH]c3c2)cc(Cl)c1OCC(=O)NC(C)(C)C	9	5	13	6	-5	40*	36*
Cc1nc(NC(=O)COc2ccccc2)sc1C(=O)Nc1cccc(Cl)c1	0	-7	-20	7	-9	43*	33*
O=C(O)c1cc([N+](=O)[O-])c(NCCC2=CCCCC2)c([N+](=O)[O-])c1	1	6	-6	0	2	55*	66*
Cc1cc(C)nc(SCC(=O)c2ccc(C)c(C)c2)n1	-1	-5	-5	6	0	-2	.
CCCC[C@H]1C2CC(OC(=O)Nc3cc(C)cc(C)c3)C(C2)[C@H]2CCCCN21 (some centres undefined)	0	5	.	.	.	7	.
Cc1cc(C)nc(SCCS(=O)(=O)Cc2ccccc2)n1	0	0	-2	8	2	3	.
Nc1nc(N)c(N=O)c(Nc2ccc(Cl)c(Cl)c2)n1	9	8	.	-3	.	31*	33*
COc1cc(SC)ccc1C(=O)Nc1ccccn1	-1	-2	-6	1	2	-4	.
Cc1cccc(OCCC(=O)Nc2ccc(N3CCOCC3)cc2N2CCOCC2)c1	0	-3	1	-1	2	35*	-16
O=C(CCc1ccccc1)N[C@H]1[C@@H](OC(=O)c2cccnc2)CCC[C@@]12C(=O)N(Cc1ccccc1)c1ccccc12	3	-6	.	.	.	-12	.
